# Screening results: PubChem, several laboratories
# Compounds with a hit are over-represented: about 4.9% of the library has one in this group of screens.
# HSF1 inh: HSF1 inhibition. NIH3T3-HGL HSE-luciferase, MG132-induced, luminescence 8 h; stronger effect = lower value. activity change, negative = inhibition, % at 7.5 µM (by protocol). 300,000 compounds, 0.77% hits. AID 2098;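 active means more than half of replicate wells show activity change below -50%, luminescence cut by over half; inconclusive means some wells, but at most half, below -50%; inactive means no replicate well below -50%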;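 further: luciferase reports HSF-1 transcriptional activity via heat shock element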
# HSF1 activator: increases HSF-1 driven luciferase reporter signal; NIH3T3-HGL HSF-1 luciferase reporter, MG132, 8 h; 100% = twice DMSO control signal; 300,000 compounds, 1.7% hits; AID 504408; activation, % at 9 µM;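 active means mean replicate activation of at least 50% with a set share of replicates each reaching 50%; inconclusive means only one of those two conditions met; inactive means mean below 50% and too few replicates reaching it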
# CHT PAM: allosteric activators of human choline transporter CHT; Q9GZV3; CHT-expressing cells, membrane potential dye, choline EC20; stronger effect = higher value; LV-AA mutant CHT in HEK293 cells; B-score at 10 µM; 310,000 compounds, 0.49% hits;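 active means initial fluorescence not abnormally high and integrated response B-score, plate-corrected, over 3 SD above library mean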
# CHT inh: human CHT choline transport inhibition | CHT-expressing cells, membrane potential dye, choline response; stronger effect = lower value | B-score at 10 µM | Q9GZV3 | 310,000 compounds, 0.86% hits;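 active means B-score over 3 SD under the library average, and starting fluorescence ratio not unusually high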;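 further: choline stimulus applied at its EC90 after an EC20 pre-addition; B-score computed on integrated fluorescence ratio after choline addition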
# Hep lipid drop: modulators of hepatic lipid droplet formation; AML12 mouse hepatocytes, oleate lipid droplets, BODIPY imaging; inhibition, % at 6.5 µM; 240,000 compounds, 0.4% hits;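 active means lipid droplet intensity inhibited by at least 50%, with more than 500 cells counted; inconclusive means wells with under 300 cells, treated as cytotoxic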
#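 Assay system: AML12 mouse liver cells | Compound dosing: One dose, 6.5 µM compound | Read-out basis: Droplet intensity reduction, % inhibition | Measured by: Fluorescence imaging, 20x objective, two fields per well | Schedule: Overnight treatment with compound plus oleate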
# PHOSPHO1 inh: blocks human PHOSPHO1 phosphatase activity; recombinant PHOSPHO1, absorbance phosphatase assay; Q8TCT1; AID 1565; inhibition, % at 13.3 µM; 290,000 compounds, 1.1% hits; in the data active means inhibition above about 60%
# Target sequence (Q8TCT1 whole entry, looked up): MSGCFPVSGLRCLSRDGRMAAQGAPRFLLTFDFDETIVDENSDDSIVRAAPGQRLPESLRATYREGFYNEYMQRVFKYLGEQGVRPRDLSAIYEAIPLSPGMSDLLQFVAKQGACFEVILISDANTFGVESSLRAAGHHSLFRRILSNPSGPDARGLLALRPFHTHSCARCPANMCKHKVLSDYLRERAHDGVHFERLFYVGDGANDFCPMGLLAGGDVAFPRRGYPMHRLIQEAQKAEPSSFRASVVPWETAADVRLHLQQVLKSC
# CHT block conf: human CHT inhibition, confirmatory screen; 2,400 compounds, 70% hits; shares compounds with CHT inh; CHT-expressing cells, choline membrane potential dye; LV-to-AA substituted CHT, HEK293 cells; CHT activity remaining % of control (stronger effect = lower value), % at 10 µM;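 active means choline transporter activity left, mean of duplicates at 10 µM, below buffer-only control mean minus 3 SD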;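 further: depolarization triggered by choline at its EC90 following an EC20 pre-addition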
# HEK293 CHT ctr: CHT inhibitor counter-screen hit in parental HEK293 cells; AID 493222; membrane potential dye, choline response; active = decrease or increase beyond buffer ±3SD; 2,400 compounds, 4% hits; membrane potential ratio readout (active if shifted either direction beyond buffer ±3SD; no single direction) at 10 µM; shares compounds with CHT inh;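 further: parental cells lack the transporter so any hit is non-specific; ratio is peak minus trough fluorescence over baseline after EC90 choline challenge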
# Hits are given with their value; n = inactive; u = inconclusive; x = no result shown.
SMILES,HSF1 inh,HSF1 activator,CHT PAM,CHT inh,Hep lipid drop,PHOSPHO1 inh,CHT block conf,HEK293 CHT ctr
CC1=NN(c2ccccc2)C(=O)/C1=C/c1c(O)n(-c2ccc(F)cc2)[nH]c1=O,n,n,n,-5.92,n,n,54.3%,n
CCCCN(CCCC)CCNC(=O)c1cn(CC)c2ccc(S(=O)(=O)N3CCc4ccccc4C3)cc2c1=O,n,n,n,-9.17,n,n,12.4%,n
C/C(Cl)=C\Cn1c(O)c(N=O)c2ccccc21,n,n,n,-7.1,n,n,51%,n
O=C(Nc1cccc(C(=O)N2CCCCC2)c1)c1ccccc1Br,n,n,n,-5.2,n,n,25%,n
CC(=O)Nc1ccc(NC(=O)CSc2nc(=O)n(Cc3ccncc3)c3c2CCC3)cc1,n,n,n,n,x,x,x,x
Cc1cccc2nc(CSc3ccc(Cl)cc3)cn12,n,n,n,n,x,n,x,x
Cc1ccc(NC(=S)Nc2ccc3[nH]c(=O)[nH]c3c2)cc1C,n,n,n,-6.92,n,n,63.0%,n
CC(C)(C)N/N=C/c1cc(Cl)cc([N+](=O)[O-])c1O,n,n,n,-5.8,n,n,59%,n
Cc1noc(C)c1COC(=O)c1ccccc1Sc1ccccc1C#N,n,n,n,-6.1,x,n,n,n
CCOc1ccc(N(CC(=O)NCc2ccc(OC)cc2)C(=O)CCC(=O)Nc2nccs2)cc1,n,n,n,n,x,n,x,x
COC(=O)CSC1=C(C#N)C(c2ccc(C)cc2)C2=C(CCCC2=O)N1 (configuration not stated),n,n,n,n,x,n,x,x
Cc1c(Cl)cccc1NCC(=O)NN=C1CCCC1,n,n,n,-5.1,n,n,48%,n
CNc1cc(Cl)nc(SC)n1,n,n,n,-11.7,n,n,-0.4%,n
Cn1c(SCc2ccc(C#N)cc2Cl)nc2ccccc21,n,93,n,-11,x,n,3.8%,n
COc1ccc(C(=O)NCC(=O)N=Nc2c(O)n(C)c3ccccc23)cc1OC,x,x,n,n,n,n,x,x
CCc1ccc(S(=O)(=O)NCc2cn3cccc(C)c3n2)s1,n,n,n,-5.4,x,n,45%,n
O=C(Nc1cccnc1Cl)C1=NN(c2ccccc2)C(=O)CC1,n,n,n,n,n,n,x,x
O=S(=O)(NCc1ccccc1)c1ccc(Cl)cc1,n,n,n,n,n,n,x,x
O=C(NNC(=S)Nc1ccccc1)c1cc(Br)ccc1Cl,n,n,n,-5.76,n,n,54.4%,n
COc1c(C)cccc1C(=O)Nc1ccc(OCC(=O)N2CCOCC2)cc1C,n,n,n,n,n,n,x,x
O=C(Nc1ccccc1)N1CCCC(c2nc(-c3ccc(F)cc3)no2)C1 (configuration not stated),n,n,n,-5.9,x,n,n,n
COCCn1c(C)cc(C(=O)COC(=O)c2ccc(N3CCCC3=O)cc2)c1C,n,n,n,n,n,n,x,x
COC(=O)CCCCCCCCCC[N+]1(C)CCCCC1,n,n,n,-5.1,n,n,42%,n
CCCCn1c(SCC(=O)N2CCC(C)CC2)nc2ccsc2c1=O,n,n,n,n,x,n,60%,n
CCn1c(SCC(=O)N2CCCc3ccccc32)nc2ccccc2c1=O,n,n,n,-6.1,x,n,n,n
SMILES,HSF1 inh,HSF1 activator,CHT PAM,CHT inh,Hep lipid drop,PHOSPHO1 inh,CHT block conf,HEK293 CHT ctr
CN(C)/C=C/C(=O)c1c(F)cccc1F,n,n,n,n,n,n,x,x
Cc1cc2c(cc(C(=O)N3CCC(C(=O)NC4CCCC4)CC3)n2Cc2c(F)cccc2Cl)o1,n,n,n,-6.59,n,n,n,n
COc1ccc(C)cc1NC(=O)c1ccccc1NS(=O)(=O)c1ccc(Cl)s1,n,n,n,-7.5,n,n,15%,n
O=C(C1CC1)N1CCc2cc(Br)cc(S(=O)(=O)NCCN3CCOCC3)c21,n,n,n,n,n,n,x,x
Cc1ccc2c(c1)-c1nc3ccccc3cc1C2=NC1CCCCC1,x,x,n,n,n,n,x,x
Cc1cc(C=C2C(=O)c3ccccc3C2=O)c(C)n1-c1ccc(C(=O)O)cc1,n,n,n,n,n,n,x,x
C=CCSc1nnc(-c2cc3c(-c4ccccc4)nn(C)c3s2)n1C,n,n,n,n,x,n,x,x
CCC(=O)Nc1cc(C)c(OC)c(C)c1,n,n,n,n,n,n,x,x
C[N+](C)(C)CC=O,x,x,n,-6,x,x,22%,n
Cc1ccc(S(=O)(=O)Nc2cc(C(=O)NCCN(C)C)ccc2N2CCCCC2)cc1,x,x,n,-15,n,n,19%,3.2
COc1cccc(C2=NOC(C(=O)Nc3cccnc3)C2)c1 (configuration not stated),n,n,n,n,x,n,x,x
CCn1c(SCC(=O)N2CCCc3ccccc32)nc2cccnc21,n,n,n,n,n,n,x,x
O=C(Nc1cc(F)ccc1F)C1CCCN(c2ncnc3c2nc2n3CCCCC2)C1 (configuration not stated),n,n,n,-6.01,n,n,46.1%,n
Cc1onc(-c2ccccc2Cl)c1C(=O)Oc1cccc2cccnc12,n,n,n,-5.5,n,n,n,n
N/C(Cn1cncn1)=N\OC(=O)c1ccc(Cl)cc1,n,n,n,n,n,n,x,x
CCC(C)NS(=O)(=O)c1ccc(NC(=O)c2ccc([N+](=O)[O-])cc2Cl)cc1 (configuration not stated),n,n,n,-8.86,n,n,n,n
O=C(Nc1ccc2ccccc2n1)c1ccccc1,n,n,n,n,n,n,x,x
Cn1c(-c2sc3ccccc3c2Cl)n[nH]c1=S,n,n,n,-5.1,n,94,50%,n
CN(C)c1ccc(/C=C/c2cccc[n+]2[O-])cc1,n,n,n,n,n,n,x,x
Cc1ccc(S(=O)(=O)Nc2nc3ccccc3nc2NCc2ccco2)cc1C,n,n,n,-5,x,n,n,n
c1ccc(CC2CCN(C3=Nc4cccc5cccc3c45)CC2)cc1,n,n,n,n,n,n,x,x
O=C(CCl)N(c1ccc(Cl)cc1)c1c[nH]c2ccccc12,-93,n,n,-5.9,n,n,56%,n
O=[N+]([O-])c1ccc(Sc2ncc3ccccn23)nc1,n,n,n,-13,n,n,7.7%,n
